rRNA inh HTS – inhibitors of bacterial rRNA selective over humanized ribosomes | 1.6% of 350,000 active | GFP signal change (wild-type ribosome), % (no concentration beside the values) | E. coli WT GFP vs humanized-ribosome RFP mutants, fluorescence, 24 h; stronger effect = lower value; DMSO median 0, no signal -100 | AID 720706;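 active means significant combined selectivity score with lowered wild-type GFP, culture density cut under 30%, mutant RFP and density less affected; inactive means any of these conditions unmet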
FN deposition inh – fibronectin deposition inhibition; AH1F fibroblasts, Alexa488-fibronectin deposition fluorescence, overnight; inhibition, % at 12.6 µM; 0.086% of 350,000 active;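 active means mean inhibition across replicates of 30% or more, regardless of how many single replicates reach that level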;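 further: positive control wells lacked labelled fibronectin entirely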
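Assay system: AH1F fibroblast monolayer, labelled fibronectin deposition. Amount: 10000 cells per well. Also added: labelled fibronectin 24 nM. Compound: single-point pinned compound. Incubation: cell attachment 1 h, compound and FN exposure overnight. Detection: fluorescence after three HBSS washes, excitation 485 nm, emission 525 nm. Read-out: inhibition of fibronectin deposition signal.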
ERp5 block – inhibitors of human ERp5; ERp5 insulin aggregation, absorbance 650 nm, 90 min; inhibition, % at 9.99 µM; 0.05% of 350,000 active; AID 651711;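 active means mean replicate inhibition above about 25%, with every replicate also reaching it, limit read from the data, passing the limit was not always enough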
Target sequence (Q15084 whole entry, looked up): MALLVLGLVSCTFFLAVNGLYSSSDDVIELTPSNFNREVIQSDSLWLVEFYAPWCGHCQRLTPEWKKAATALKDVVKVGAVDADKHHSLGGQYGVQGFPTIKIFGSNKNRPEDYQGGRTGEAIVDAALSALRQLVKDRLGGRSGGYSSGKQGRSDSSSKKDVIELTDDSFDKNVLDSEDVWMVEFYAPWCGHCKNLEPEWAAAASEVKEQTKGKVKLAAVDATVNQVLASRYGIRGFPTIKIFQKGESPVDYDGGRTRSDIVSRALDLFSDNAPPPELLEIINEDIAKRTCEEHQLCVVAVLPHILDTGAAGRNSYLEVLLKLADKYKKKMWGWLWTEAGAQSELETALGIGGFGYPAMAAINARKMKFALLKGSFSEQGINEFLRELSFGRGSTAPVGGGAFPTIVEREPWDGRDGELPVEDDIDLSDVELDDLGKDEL
Env fusion inh – blocks HIV Env-driven cell-cell fusion. HeLa-JRFL Env/CEM21 cell fusion, luciferase. inhibition, % at 12.3 µM. 1.1% of 360,000 active;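 active means mean replicate inhibition score of at least 50 and every replicate individually at or above 50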;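 further: 0% = plate neutral controls and 100% = maraviroc near 300 nM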
PvdQ acylase – blocks Pseudomonas aeruginosa PvdQ acylase activity | AID 488965 | 0.063% of 340,000 active | inhibition, % at 10 µM | purified PvdQ acylase, fluorescence plate reader; in the data active means inhibition above about 30%, passing the limit was not always enough;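 further: 0% = vehicle neutral wells and 100% = reference inhibitor wells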
PDI turbidity – inhibitors of human protein disulfide isomerase; AID 588391; P07237; 0.052% of 350,000 active; inhibition, % at 10 µM; PDI insulin aggregation turbidity, A650, 90 min;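 active means mean inhibition across replicates of 30% or more, whatever share of single replicates reach that level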
Numbers without * were called inactive; . = no result shown; [ ] = dose if it differs, or a comment. In the library only some 2.2% were active in any assay of this set; here they are far more common.

SMILES | rRNA inh HTS | FN deposition inh | ERp5 block | Env fusion inh | PvdQ acylase | PDI turbidity
O=C(NN=Cc1cccc2ccccc12)C1CC1 | -16 | 1 | 4 | -106 | -4 | -2
C[C@@H]1CN([C@H](C)CO)C(=O)c2ccccc2-c2ccccc2CO[C@H]1CN(C)S(=O)(=O)c1ccc(Cl)cc1 | -2 | -3 | -11 | 11[16.7 µM] | . | .
C[C@H]1CN([C@@H](C)CO)C(=O)Cc2cc(NS(=O)(=O)c3ccc(Cl)cc3)ccc2O[C@H]1CN(C)S(=O)(=O)c1ccc(F)cc1 | 6 | . | -4 | 15[16.7 µM] | . | .
CCN(C[C@H]1N[C@@](C)(C(=O)OC)[C@H]2C(=O)N(Cc3ccccc3)C(=O)[C@@H]12)C(=O)Nc1ccccc1 | 3 | -4 | 2 | 127* | 3 | 5
Cc1cccc(-c2ccc([C@@H]3[C@H](CO)N4CCCCN(S(=O)(=O)c5ccccc5C)C[C@@H]34)cc2)c1 | -43* | . | -5 | . | . | .
COc1cc(/C=C/C(=O)OCC(=O)N2CCCc3ccccc32)ccc1O | . | 2 | -21 | 2 | 9 | 4
NC(=O)N/N=C/c1cn(-c2ccccc2)nc1-c1ccccc1 | -18* | 2 | 2 | -26 | 0 | -6
O=C(C[C@H]1C[C@@H]2c3cc(NC(=O)C4CCOCC4)ccc3O[C@@H]2[C@H](CO)O1)NCc1ccccc1 | 1 | 7 | 2 | 83*[16.7 µM] | . | .
C[C@@H]1CN([C@@H](C)CO)S(=O)(=O)c2ccc(-c3cccc(F)c3)cc2O[C@@H]1CN(C)S(=O)(=O)c1ccc(F)cc1 | 2 | -7 | 7 | 59*[16.7 µM] | . | .
COc1ccc(OCc2cc(C(=O)N3CCSCC3)no2)c(Cl)c1 | -29* | 2 | 0 | -31 | -9 | 7
COc1ccc2c3c([nH]c2c1)[C@@H](CO)N(C(=O)c1cccnc1)CC31CN(C(=O)c2cccnc2)C1 | 3 | . | 3 | . | . | .
Cn1cccc1-c1cc(C(=O)N/N=C/c2ccccc2Cl)[nH]n1 | -22* | 9 | 3 | -55 | -1 | -5
C[C@H](C(=O)N(C)C[C@@H]1OCc2ccccc2-c2ccccc2C(=O)N([C@@H](C)CO)C[C@H]1C)c1ccccc1 | -2 | -7 | 8 | 59*[16.7 µM] | . | .
CCn1cc(C(=O)NC2CCCc3c2cnn3-c2cccc(C)c2C)cn1 (configuration not stated) | 0 | . | 2 | 57* | -17 | 1
CNC[C@@H](CC1CCCCC1)NC[C@H](CC(C)C)NCCc1cccc(C(F)(F)F)c1 | -54 | 62* | 4 | 93* | -12 | 5
COC(=O)c1cc(NC(=O)CN(c2cccc(OC)c2)S(=O)(=O)c2ccccc2)ccc1Cl | 1 | 4 | 6 | . | -12 | -2
C[C@@H]1CN([C@H](C)CO)C(=O)c2cc(N(C)C)ccc2O[C@@H](C)CCCCO[C@H]1CN(C)Cc1ccc(C(=O)Nc2ccccc2N)cc1 | 4 | . | . | . | . | .
C=CCN1C(=S)CC(c2ccccc2)=Nc2ccccc21 | -22 | -4 | -3 | 92* | -8 | 0
O=C(/C=C/c1ccccc1)NC(NC(=S)Nc1ccc(Cl)cc1)C(Cl)(Cl)Cl (configuration not stated) | . | -11 | . | 61* | -10 | 5
Cc1ccc(CN2CCN(/N=C\c3cccc([N+](=O)[O-])c3)CC2)cc1 | -25* | 1 | 3 | 13 | 1 | -8
CCOC(=O)CN1CCCc2nc(C)c(C)cc21 | 15 | -13 | 3 | 84* | . | .
CC(C)c1ccc(/C=C2\SC(N3CCOCC3)=NC2=O)cc1 | -10 | 4 | 3 | -16 | 4 | 10
CCCNC(=O)N1[C@@H](C#N)[C@H](c2ccccc2)[C@@H]1CO | 4 | 3 | 2 | -4[16.7 µM] | . | .
CNC(=S)N/N=C/C1=CCC2CC1C2(C)C (configuration not stated) | 4 | 0 | 0 | . | 5 | 1
C[C@@H]1CN([C@@H](C)CO)C(=O)Cc2cc(NC(=O)Nc3ccc(F)cc3)ccc2O[C@@H]1CN(C)C(=O)Nc1cccc2ccccc12 | 2 | . | 10 | -13[16.7 µM] | . | .
COc1cc(Cn2c(-c3nonc3N)nc3ccccc32)ccc1C | . | -7 | . | 60* | 8 | -1

Source: PubChem BioAssay
